Here are results for 26 molecules from ChEMBL document CHEMBL1955747, “Maximizing lipophilic efficiency: the use of Free-Wilson analysis in the design of inhibitors of acetyl-CoA carboxylase” (J Med Chem, 2012).

In brackets after ≈: the same amount, converted by molar mass.

For one data set, the target named is Acetyl-CoA carboxylase 2 (Homo sapiens, UniProt O00763). Briefly: Inhibition of human Acetyl-CoA carboxylase 2 expressed in CHO cells after 1 hr by fluorescence assay. It counts as cell-based.
For data set [1], the system named is Rattus norvegicus. In words: Antidiabetic activity in Sprague-Dawley rat assessed as inhibition of malonyl-CoA production in quadriceps at 50 mg/kg, po after 2 hrs by LC-MS analysis. It counts as functional.
A short description of data set [2]: Aqueous solubility at pH 6.5. It counts as physicochemical. To be noted: buffer.
Another data set concerns the target Acetyl-CoA carboxylase 1 (Rattus norvegicus, UniProt P11497). In words: Inhibition of rat liver Acetyl-CoA carboxylase 1 using acetyl-CoA as substrate preincubated for 10 mins prior substrate addition measured after 20 mins by luminescence counting. Summed up: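 Each IC50 comes from single-point inhibition data run in triplicate. The reported value is the arithmetic mean of at least three independent replicates ± SEM.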

Data set [3] can be described thus: Oral bioavailability in Sprague-Dawley rat. The class given is ADME, organism-based. To be noted: in vivo.
Data set [4] is described as follows: Permeability across dog RRCK cells. It counts as ADME, cell-based, Canis lupus familiaris, MDCKII-LE. To be noted: MDCK, read-out: permeability.
The nature of data set [5]: Plasma clearance in po dosed Sprague-Dawley rat. It counts as ADME, organism-based.
The subject of data set [6] is Rattus norvegicus. In words: Antidiabetic activity in po dosed Sprague-Dawley rat assessed as inhibition of malonyl-CoA production in quadriceps after 2 hrs by LC-MS analysis. The class given is functional.
The subject of data set [7] is Rattus norvegicus. Briefly: Antidiabetic activity in Sprague-Dawley rat assessed as inhibition of malonyl-CoA production in liver at 50 mg/kg, po after 2 hrs by LC-MS analysis. The class given is functional.
Data set [8] is described as follows: Intrinsic clearance in human liver microsomes. The class given is ADME, Microsome. To be noted: read-out: CLH. (Liver microsomes are vesicles of endoplasmic reticulum, rich in cytochrome P450 enzymes.)
Data set [9] in a line: Half life in po dosed Sprague-Dawley rat. It counts as ADME, organism-based. To be noted: in vivo.
Data set [10] relates to Rattus norvegicus. In words: Volume of distribution at steady state in po dosed Sprague-Dawley rat. The class given is ADME, organism-based. To be noted: in vivo.
A short description of data set [11]: Fraction unbound in Sprague-Dawley rat plasma. The class given is ADME, cell-free.
Data set [12] concerns Rattus norvegicus. Briefly: Antidiabetic activity in po dosed Sprague-Dawley rat assessed as inhibition of malonyl-CoA production in liver after 2 hrs by LC-MS analysis. It counts as functional.
Data set [13] can be described thus: Aqueous solubility at pH 7.4. It counts as physicochemical. To be noted: buffer.

By IC50 is commonly meant the concentration that gives 50% inhibition. Lower therefore signals inhibition by little substance. For orientation: solubility means how much of the substance goes into solution per volume. Usually bioavailability stands for the share of a dose that reaches the circulation, judged against a reference dose that is usually intravenous. Broadly, the CL/F is the apparent clearance, not corrected for the fraction that reaches the circulation. As a reminder, the ED50 is the midpoint of the dose-response relation. For orientation: half-life means the time needed for the level to fall by half in the phase considered. A lower half-life goes with rapid decline. A word on the fraction unbound: it is free concentration divided by total concentration. Low values mean little free substance, high ones much free substance.

Chain of Acetyl-CoA carboxylase 2 (O00763 whole entry): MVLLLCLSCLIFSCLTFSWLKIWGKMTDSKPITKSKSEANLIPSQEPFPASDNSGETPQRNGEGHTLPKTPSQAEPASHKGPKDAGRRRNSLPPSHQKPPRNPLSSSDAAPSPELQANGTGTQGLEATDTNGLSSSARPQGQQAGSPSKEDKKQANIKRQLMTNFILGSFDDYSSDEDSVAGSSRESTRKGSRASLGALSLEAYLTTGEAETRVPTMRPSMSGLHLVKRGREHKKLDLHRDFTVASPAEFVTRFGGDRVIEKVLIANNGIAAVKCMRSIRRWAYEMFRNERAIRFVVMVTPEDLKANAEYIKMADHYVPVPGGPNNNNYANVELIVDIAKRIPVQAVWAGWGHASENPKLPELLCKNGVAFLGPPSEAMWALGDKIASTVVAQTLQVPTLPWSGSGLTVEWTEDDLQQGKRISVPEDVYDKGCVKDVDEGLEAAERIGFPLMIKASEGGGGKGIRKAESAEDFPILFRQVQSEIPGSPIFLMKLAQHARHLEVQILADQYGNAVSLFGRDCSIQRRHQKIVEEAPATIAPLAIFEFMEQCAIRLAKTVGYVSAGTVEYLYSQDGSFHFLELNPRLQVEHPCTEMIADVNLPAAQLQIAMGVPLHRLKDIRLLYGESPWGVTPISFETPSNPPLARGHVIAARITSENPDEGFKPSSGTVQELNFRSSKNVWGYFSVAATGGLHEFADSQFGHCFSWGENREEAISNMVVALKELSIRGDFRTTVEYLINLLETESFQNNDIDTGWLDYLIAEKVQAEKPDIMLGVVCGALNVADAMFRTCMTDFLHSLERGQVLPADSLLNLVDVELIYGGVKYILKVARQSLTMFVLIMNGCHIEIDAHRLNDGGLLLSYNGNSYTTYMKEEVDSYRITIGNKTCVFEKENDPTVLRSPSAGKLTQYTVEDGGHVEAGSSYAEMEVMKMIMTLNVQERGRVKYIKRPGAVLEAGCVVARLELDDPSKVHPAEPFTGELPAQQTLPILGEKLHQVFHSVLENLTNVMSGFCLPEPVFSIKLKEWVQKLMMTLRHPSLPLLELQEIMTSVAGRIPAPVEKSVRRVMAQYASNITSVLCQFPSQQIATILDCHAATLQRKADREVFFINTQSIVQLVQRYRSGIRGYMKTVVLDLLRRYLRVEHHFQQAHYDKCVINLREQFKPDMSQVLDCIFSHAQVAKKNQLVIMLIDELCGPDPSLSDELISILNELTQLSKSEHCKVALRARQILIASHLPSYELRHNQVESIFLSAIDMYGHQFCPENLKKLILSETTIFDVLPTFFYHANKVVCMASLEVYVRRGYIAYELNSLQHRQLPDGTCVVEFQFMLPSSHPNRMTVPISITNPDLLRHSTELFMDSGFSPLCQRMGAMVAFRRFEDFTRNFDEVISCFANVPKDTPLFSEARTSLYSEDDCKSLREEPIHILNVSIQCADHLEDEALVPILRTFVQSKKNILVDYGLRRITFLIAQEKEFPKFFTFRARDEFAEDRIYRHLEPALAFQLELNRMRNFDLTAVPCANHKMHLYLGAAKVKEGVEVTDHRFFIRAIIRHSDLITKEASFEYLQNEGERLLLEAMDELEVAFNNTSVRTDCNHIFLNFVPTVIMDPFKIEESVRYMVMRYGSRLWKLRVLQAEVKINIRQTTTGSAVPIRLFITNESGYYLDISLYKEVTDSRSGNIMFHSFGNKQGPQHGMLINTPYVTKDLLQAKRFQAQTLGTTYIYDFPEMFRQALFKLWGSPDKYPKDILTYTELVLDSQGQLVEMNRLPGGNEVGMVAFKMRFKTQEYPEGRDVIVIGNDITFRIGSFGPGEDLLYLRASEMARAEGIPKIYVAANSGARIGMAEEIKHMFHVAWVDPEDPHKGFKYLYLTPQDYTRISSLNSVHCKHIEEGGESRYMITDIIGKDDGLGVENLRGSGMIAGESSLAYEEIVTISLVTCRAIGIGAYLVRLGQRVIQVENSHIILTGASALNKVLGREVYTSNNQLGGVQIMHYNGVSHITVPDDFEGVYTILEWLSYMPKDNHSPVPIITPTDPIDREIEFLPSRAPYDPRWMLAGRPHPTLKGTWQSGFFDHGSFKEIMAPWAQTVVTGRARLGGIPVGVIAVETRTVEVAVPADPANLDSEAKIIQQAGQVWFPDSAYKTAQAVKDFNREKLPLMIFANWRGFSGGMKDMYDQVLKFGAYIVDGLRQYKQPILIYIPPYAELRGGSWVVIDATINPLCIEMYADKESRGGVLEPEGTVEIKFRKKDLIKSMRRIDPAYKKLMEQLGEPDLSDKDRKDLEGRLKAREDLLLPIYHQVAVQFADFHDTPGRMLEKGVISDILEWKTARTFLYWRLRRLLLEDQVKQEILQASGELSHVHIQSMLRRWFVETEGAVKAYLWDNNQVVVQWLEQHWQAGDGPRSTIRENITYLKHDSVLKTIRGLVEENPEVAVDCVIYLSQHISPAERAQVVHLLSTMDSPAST

With `CCCn1cc2c(n1)C(=O)CC1(CCN(C(=O)c3cc(C)c4[nH]ncc4c3)CC1)O2`, at Acetyl-CoA carboxylase 2, the midpoint of inhibition, the IC50, lay at 45 nM. In other words, the double-digit nanomolar range.

Consider `CC(C)(C)n1cc2c(n1)C(=O)CC1(CCN(C(=O)c3ccc4nc[nH]c4c3)CC1)O2`, for which the Imax was determined as 75% in the data set on Rattus norvegicus [1] and 78% in the data set with Rattus norvegicus [7]. Also, the concentration in solution in [2] (solubility) was 300 µM (≈ 122 µg/mL). On Acetyl-CoA carboxylase 1, this molecule showed a half-inhibitory concentration (IC50) of 17 nM. Also, in data set [3], the bioavailability came to 50%. Besides, in data set [4], the Papp is 10.9 ×10⁻⁶ cm/s. The molecule also registered a CL/F in data set [5] of 26 mL/min/kg. The results for the ED50 in the data set with Rattus norvegicus [6] and in the data set with Rattus norvegicus [12] were 2.6 mg/kg and 1.6 mg/kg, respectively. For the same molecule, the CLint scaled in data set [8] was under 8 mL/min/kg. The half-life in data set [9] is 4.2 h. Besides, the Vdss in the data set on Rattus norvegicus [10] came out at 2.3 L/kg. Besides, the fraction unbound in data set [11] was determined as 0.55.

Consider `Cc1n[nH]c2c(C)cc(C(=O)N3CCC4(CC3)CC(=O)c3nn(C5CCOC5)c(C)c3O4)cc12` (configuration not stated), for which the CLint scaled in [8] came out at 23.1 mL/min/kg.

Consider `Cc1nc2c(C)cc(C(=O)N3CCC4(CC3)CC(=O)c3nn(C(C)(C)C)cc3O4)cc2[nH]1`, for which inhibition against Acetyl-CoA carboxylase 2 was half-maximal at 6.6 nM (IC50). For the same molecule, the CLint scaled in data set [8] stood at 15.1 mL/min/kg.

Regarding `Cc1cc(C(=O)N2CCC3(CC2)CC(=O)c2nn(C(C)(C)C)cc2O3)cc2cn[nH]c12`, the figures for the IC50 on Acetyl-CoA carboxylase 2 and against Acetyl-CoA carboxylase 1 were 6.9 nM and 7 nM, respectively.

As for `Cc1cc(C(=O)N2CCC3(CC2)CC(=O)c2nn(C)c(C)c2O3)cc2cn[nH]c12`, the IC50 on Acetyl-CoA carboxylase 2 is 470 nM; against Acetyl-CoA carboxylase 1, 280 nM.

For the molecule `CCn1nc2c(c1C)OC1(CCN(C(=O)c3cc(C)c4[nH]ncc4c3)CC1)CC2=O`, the midpoint of inhibition against Acetyl-CoA carboxylase 2, the IC50, lay at 37 nM.

In the case of `CCn1nc2c(c1C)OC1(CCN(C(=O)c3cc(C)c4nc(C)[nH]c4c3)CC1)CC2=O`, the IC50 on Acetyl-CoA carboxylase 2 was 56 nM; at Acetyl-CoA carboxylase 1 it was 34 nM.

In turn, `CCc1n[nH]c2ccc(C(=O)N3CCC4(CC3)CC(=O)c3nn(CC)c(C)c3O4)cc12` displayed a 50% inhibitory concentration (IC50) on Acetyl-CoA carboxylase 1 of 36 nM. This lies in the double-digit nanomolar range.

Consider `CCOc1cc(C(=O)N2CCC3(CC2)CC(=O)c2nn(CC)c(C)c2O3)cc2c(C)n[nH]c12`, for which, at Acetyl-CoA carboxylase 1, the midpoint of inhibition, the IC50, lay at 11.5 nM. Compared with the last molecule, the IC50 is about 3.1-fold lower.

For the molecule `Cc1cc(C(=O)N2CCC3(CC2)CC(=O)c2nn(C4CCCC4)cc2O3)cc2cn[nH]c12`, at Acetyl-CoA carboxylase 2, the IC50 turned out to be 9.4 nM. This counts as single-digit nanomolar.

On to `CCn1cc2c(n1)C(=O)CC1(CCN(C(=O)c3cc(C)c4[nH]ncc4c3)CC1)O2`, for which the IC50 came out at 63 nM at Acetyl-CoA carboxylase 2 and 62 nM against Acetyl-CoA carboxylase 1.

As to `Cc1cc(C(=O)N2CCC3(CC2)CC(=O)c2nn(C)cc2O3)cc2cn[nH]c12`, the results for the half-inhibitory concentration (IC50) at Acetyl-CoA carboxylase 2 and on Acetyl-CoA carboxylase 1 were 650 nM and 370 nM, respectively.

In turn, `Cc1cc(C(=O)N2CCC3(CC2)CC(=O)c2nn(Cc4ccccc4)cc2O3)cc2cn[nH]c12` registered an IC50 against Acetyl-CoA carboxylase 1 of 260 nM.

For the molecule `CCn1nc2c(c1C)OC1(CCN(C(=O)c3ccc4[nH]ncc4c3)CC1)CC2=O`, the IC50 was 92 nM against Acetyl-CoA carboxylase 2 and 100 nM at Acetyl-CoA carboxylase 1.

For the molecule `Cn1ncc2ccc(C(=O)N3CCC4(CC3)CC(=O)c3nn(C(C)(C)C)cc3O4)cc21`, the IC50 is 21 nM against Acetyl-CoA carboxylase 2 and 13 nM against Acetyl-CoA carboxylase 1. For the same molecule, in [8], the CLint scaled was determined as 13.1 mL/min/kg.

As for `CCc1cc(C(=O)N2CCC3(CC2)CC(=O)c2nn(CC)c(C)c2O3)cc2cn[nH]c12`, the IC50 against Acetyl-CoA carboxylase 2 was 37 nM; against Acetyl-CoA carboxylase 1, 31 nM.

With `CCn1nc2c(c1C)OC1(CCN(C(=O)c3cc(C)c4[nH]nc(C)c4c3)CC1)CC2=O`, the IC50 against Acetyl-CoA carboxylase 2 came to 13 nM; against Acetyl-CoA carboxylase 1, 12 nM.

With `CCn1nc2c(c1C)OC1(CCN(C(=O)c3ccc4[nH]nc(C)c4c3)CC1)CC2=O`, the values for the IC50 against Acetyl-CoA carboxylase 2 and against Acetyl-CoA carboxylase 1 were 42 nM and 29 nM, respectively.

Molecule `Cc1cc(C(=O)N2CCC3(CC2)CC(=O)c2nn(C4CCC4)cc2O3)cc2cn[nH]c12` came in with an IC50 against Acetyl-CoA carboxylase 2 of 14 nM. That is a double-digit nanomolar value.

Take `Cc1cc2c(cc1C)C(=O)CC1(CCN(C(=O)c3cc(C)c4[nH]ncc4c3)CC1)O2`: the CLint scaled in data set [8] was 68 mL/min/kg. Further, the concentration in solution in data set [13] (solubility) came to 19 µM (≈ 7.67 µg/mL).

Take `CCn1nc2c(c1C)OC1(CCN(C(=O)c3cc(C)c4nc[nH]c4c3)CC1)CC2=O`: the values for the IC50 at Acetyl-CoA carboxylase 2 and against Acetyl-CoA carboxylase 1 were 80 nM and 49 nM, respectively.

On to `Cc1cc(C(=O)N2CCC3(CC2)CC(=O)c2nn(C4CCCCC4)cc2O3)cc2cn[nH]c12`, for which the IC50 on Acetyl-CoA carboxylase 2 stood at 63 nM; at Acetyl-CoA carboxylase 1 it was 46 nM.

Consider `Cc1n[nH]c2c(C)cc(C(=O)N3CCC4(CC3)CC(=O)c3nn(C(C)C)cc3O4)cc12`, for which the values for the IC50 against Acetyl-CoA carboxylase 2 and at Acetyl-CoA carboxylase 1 were 14 nM and 12 nM, respectively. In addition, the CLint scaled in [8] is under 8 mL/min/kg.

In the case of `Cc1cc(C(=O)N2CCC3(CC2)CC(=O)c2nn(C(C)(C)C)cc2O3)cc2[nH]cnc12`, the IC50 against Acetyl-CoA carboxylase 2 is 7.4 nM; at Acetyl-CoA carboxylase 1 it was 9.6 nM. Also, in data set [8], the CLint scaled was 12.4 mL/min/kg.

In the case of `Cc1cc(C(=O)N2CCC3(CC2)CC(=O)c2nn(C(C)C)cc2O3)cc2cn[nH]c12`, the IC50 against Acetyl-CoA carboxylase 2 is 23 nM.
